High-throughput results: PubChem BioAssay, several laboratories
Sampled rows, rich in hits. Any-hit rate of the full collection: about 8.9%.
L major viab: inhibitors of Leishmania major promastigote growth | Leishmania major promastigotes, resazurin fluorescence viability | inhibition, % at 10 µM | actives 9% (n = 200,000); in the data active = inhibition above about 50%;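 also: promastigotes grown with compound for 44 hours at 28 °C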
MT stabilizer: microtubule stabilization, imaging screen | HeLa tubulin immunostaining HCS, 24 h; share of cells brighter than vehicle mean+2SD | % tubulin-high responders, % at 10 µM | actives 0.83% (n = 200,000) | AID 2205;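 active = plate Z-score above 3 for both tubulin-high and condensed-nucleus cell shares, with cell loss under 80%, at 10 µM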;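 also: anti alpha tubulin signal scored within the nucleus-defined area of each cell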
Dynein cargo inh: dynein cargo transport inhibition; z-score, hits read low; 3617.4 mouse cells, GR-EGFP nuclear translocation imaging; test concentration mostly 20 µM; stimulated with dexamethasone, 1 µM; stronger effect = lower value; actives 0.47% (n = 220,000);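 active = plate z-score of nuclear minus cytoplasmic receptor signal below a set negative limit, without overly bright fluorescence or cell loss, cut at about -3.5 in these data, passing the limit was not always enough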;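 also: z-score of nuclear minus cytoplasmic ring GR-EGFP intensity difference per well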
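Buffer or medium: tetracycline-free induction medium containing charcoal-stripped FBS / Reagent: dexamethasone agonist, 1.0 µM final, for 30 min / Technique: automated 10x imaging of fixed Hoechst-stained cells / Times: induction 48 h, compound 1 h, agonist 30 min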
b-catenin transl: modulators of beta-catenin nuclear translocation; HeLa beta-catenin nuclear translocation, immunofluorescence imaging; nuclear translocation activity, % at 5 µM; actives 0.3% (n = 190,000); AID 1665;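 active = nuclear translocation activity above 50% at 5 µM, with a well cell count of 50 or more; inconclusive = wells under 50 cells across six images, flagged as toxic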;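 also: per-cell ratio of nuclear to cytoplasmic median beta-catenin stain intensity; plate controls were DMSO negative control for no effect and GSK-3 inhibitor IX positive control for full effect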
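System: HeLa cells, endogenous beta-catenin; compound dosing: 5 µM primary single dose, 0.1% DMSO, 0.02–20 µM confirmation series; incubation: 24 h compound exposure at 37°C, 5% CO2; signal: beta-catenin immunofluorescence imaging with DAPI; evaluation: % activation, nuclear-to-cytoplasmic median beta-catenin signal ratio per cell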
HSV augment: HSV replication enhancement. actives 0.005% (n = 220,000). AID 1956. HSV replication augmentation in cells, fold increase. maximum fold increase; in the data active = maximum fold increase above about 1.5; inconclusive = no clear call, values can overlap the other calls; tested in PC3 cells
Numbers without * were called inactive; i = inactive; ? = inconclusive; · = not tested or not shown.

SMILES	L major viab	MT stabilizer	Dynein cargo inh	b-catenin transl	HSV augment
Cc1nn(C)c(Cl)c1CN1CCCC(CCC(=O)NCc2ccccc2F)C1 (centres undefined)	36.9	2.5	-0.273	-0.6	i
N/C(=N\OC(=O)c1ccco1)c1cccc(Br)c1	5.2	2.6	-0.37	-2.0	i
N#C/C(=N\Nc1ccccc1)C(=N)N1CCCCCC1	·	·	0.209	1.6	i
COc1ccc(S(=O)(=O)Nc2cc3c4c(oc3c3ccccc23)CC(C)(C)CC4=O)cc1	100.2*	20.0*	-1.43	1.0	i
CCOC(=O)C1=C(N)n2c(s/c(=C\c3cccnc3)c2=O)=C(C(=O)OCC)C1c1cccnc1 (centres undefined)	·	·	·	-5.2	·
COC(=O)C(=Cc1ccc(OCc2ccc([N+](=O)[O-])cc2)c(OC)c1)C(=O)OC	-3.8	2.4	-0.596	1.7	i
CCCC(=O)N1CC(=O)Nc2ccc(F)cc2C1c1ccccc1 (centres undefined)	33.1	3.0	0.825	-0.5	i
COc1ccc(S(=O)(=O)CCC(=O)NCCc2cccc(C)c2)cc1	-5.7	2.7	0.0737	·	i
O=C(Nc1nc2ccccc2n1Cc1ccccc1)c1ccco1	73.1*	1.7	-0.0242	-0.6	i
COc1cccc(OCC(O)CN2CCN(c3ncccn3)CC2)c1 (centres undefined)	-9.6	5.6	-0.721	·	i
Cc1oc(-c2ccccc2Cl)nc1CSc1nc2c(c(=O)[nH]1)CCC2	-0.1	5.3	0.209	1.9	·
CC1(C)CC2CC(C)(CN2S(=O)(=O)c2ccc(C(=O)Nc3cccc(S(=O)(=O)N4CCOCC4)c3)cc2)C1 (centres undefined)	99.2*	2.5	1.12	·	i
O=C1OCC(CO)(CO)N=C1NNc1ccc(Cl)c(Cl)c1	100.0*	4.2	0.913	1.6	i
Cc1cc(C(=O)COC(=O)c2ccc3c(c2)OCO3)c(C)n1CC1CCCO1 (centres undefined)	0.7	4.4	-0.553	0.9	i
CCOC(=O)CN1C=C(c2ccc3ccccc3n2)C(C[N+](=O)[O-])c2ccccc21 (centres undefined)	99.1*	0.7	1.44	·	?
Cc1cc2cc(CN(Cc3cccs3)C(=S)NCC3CCCO3)c(=O)[nH]c2cc1C (centres undefined)	96.4*	2.4	0.822	0.1	i
Cn1cccc1/C=N/N1CCN(c2ccccn2)CC1	0.3	2.1	-0.459	1.6	i
O=C(O)c1cc(N/N=C/c2ccc(N3CCOCC3)s2)ccc1Cl	36.0	4.1	-0.343	-0.7	i
CC(=O)c1cccc(CN2CCCC(CCC(=O)NCc3ccc(F)c(F)c3)C2)c1 (centres undefined)	98.3*	1.2	-0.562	-0.8	i
Cc1ccc2cc(CN(Cc3ccco3)C(=O)NCc3ccccc3)c(=O)[nH]c2c1C	17.9	4.4	0.607	-4.3	i
O=C(c1ccc(C(F)(F)F)cc1)N1CCC(=O)N(C(COCc2ccc(C(F)(F)F)cc2)Cc2ccccc2)CC1 (centres undefined)	24.4	3.4	1	·	i
O=C(NCc1ccccc1)NC1(C(=O)N2CCN(c3ccccc3)CC2)CCCCC1	53.9*	2.8	0.0921	1.3	i
COCCCNc1ncnc2ccc(C)cc12	42.3	2.6	0.4	-1.3	i
O=C1CC(/C=C/c2cccnc2)=Nc2ccccc2N1	64.9*	1.6	-1.57	-1.3	i
COc1ccccc1-n1cnnc1SCC(=O)Nc1cc(C)on1	-4.0	16.6*	0.438	0.9	i
SMILES	L major viab	MT stabilizer	Dynein cargo inh	b-catenin transl	HSV augment
CCOC(=O)c1cnc(SC2CC(=O)N(c3ccccc3)C2=O)nc1N (centres undefined)	-0.2	3.2	0.84	3.6	i
Nc1cc(Cl)c(N)cc1Cl	-2.1	1.7	1.8	0.3	i
Cc1cc(OCCCC(=O)NC2=NCCS2)ccc1Cl	-1.5	2.1	-0.458	-3.3	i
CCOc1ccc2oc(C(=O)NC3CC(C)(C)NC(C)(C)C3)c(C)c2c1	82.3*	4.8	1.75	-1.2	i
CCCNC(=O)Cn1c(=O)/c(=C\c2ccc(-c3cccc([N+](=O)[O-])c3)o2)s/c1=C\C(=O)C(C)(C)C	63.3*	2.8	-2.75	3.5	i
Cc1ncc(CN2CCC(CO)(Cc3ccccc3)CC2)s1	89.1*	4.1	1.17	-0.2	i
COCCn1c(-c2ccco2)nc2nc3ccccc3nc21	2.6	5.0	0.566	·	·
OC1(c2ccc(Br)cc2)CCNCC1	84.4*	1.4	-0.32	-0.9	i
COc1ccc(F)cc1C(=O)C1CCCN(Cc2ccc3c(c2)OCCO3)C1 (centres undefined)	104.0*	3.6	0.233	-0.1	i
O=C(/C=C/c1cccc([N+](=O)[O-])c1)Nc1ccc(NC(=O)c2cccs2)cc1	-1.9	4.4	-0.0234	1.5	i
Cc1nc2c(C(=O)NCc3cccs3)cnn2c(C)c1Cc1ccccc1	54.4*	3.9	0.465	-1.3	i
COc1cc(C(=O)Nc2cc(C)c(OCC(=O)N3CCOCC3)c(C)c2)cc(OC)c1OC	-3.5	2.0	4.59	0.9	i
O=[N+]([O-])c1ccc(N2CCN(S(=O)(=O)c3ccccc3[N+](=O)[O-])CC2)cc1NCc1cccnc1	67.7*	4.2	0.18	-1.6	i
O=C(CCn1nnc2ccccc21)N1CCN(c2ccccc2)CC1	14.7	2.2	1.66	-3.3	·
O=C(Nc1nnc(-c2cccs2)o1)c1cccc(C(F)(F)F)c1	95.3*	1.6	-0.23	·	i
CN1CCN(CCCCOc2ccccc2C=O)CC1	99.6*	4.3	-0.742	-0.5	i
CC(=O)/C(CN1CCCCC1)=N\O	-3.8	5.8	0.48	·	i
C#CCNC(=O)C1=C[C@@H](c2ccccc2)C[C@@H](OCc2ccc(CO)cc2)O1	1.4	3.8	-0.719	-1.5	i
O=C(O)CCCNC(=O)c1cncc(O)c1	-1.9	1.7	0.543	-0.5	i
COc1cc2[nH]c(=O)n(C3CCCCC3)c(=O)c2cc1OC	50.2*	3.2	-1.28	1.2	i
CC(=O)Nc1nc2ccccc2n1CCOc1ccccc1Cl	99.0*	5.1	-0.863	-1.0	i
CCOc1ccc(S(=O)(=O)N2CCN(c3ccc(C)cc3C)CC2)cc1	-5.9	6.1	-0.864	-0.7	i
COc1ccc2c(c1)CC/C(=C\c1ccc(OC)c(Cn3cccn3)c1)C2=O	97.7*	2.3	-0.726	·	i
CS(=O)(=O)NCC(c1cccnc1)N1CCN(c2ccc(F)cc2)CC1 (centres undefined)	44.7	2.9	-0.134	-0.8	i
CCOC(=O)C[N+](C)(C)CCOC1CC2CCC1(C)C2(C)C (centres undefined)	-6.3	1.3	-0.0213	1.5	i
CCC1CCCCN1C(=S)NC(=O)c1ccc([N+](=O)[O-])cc1 (centres undefined)	-1.5	5.0	-0.167	-3.0	i
O=C(NCCCn1ccnc1)c1cc(-c2ccc(Cl)cc2)nc2ccccc12	98.5*	3.3	1.13	-1.2	i
C=CCc1cccc(CNc2nc3ccccc3n2C(C)C)c1O	48.3	6.7	2.19	-7.3	·
O=C(CSc1nc2ccccc2c(=O)n1-c1ccccc1F)Nc1ccc2c(c1)CCC2	98.5*	2.7	-0.438	·	i
O=C(N/N=C/c1ccc(-c2ccc(Br)cc2)o1)c1ccc2c(c1)OCO2	29.2	3.4	-1.74	-1.8	i
